Consider one compound from ChEMBL document CHEMBL4390675, “Dopamine D4 Receptor-Selective Compounds Reveal Structure-Activity Relationships that Engender Agonist Efficacy” (J Med Chem, 2019).

The target of assay [1] is T1, D(3) dopamine receptor (Homo sapiens, UniProt P35462). Description: Antagonist activity at human D3 receptor expressed in CHOK1 cells assessed as inhibition of dopamine-induced beta-arrestin recruitment measured after 90 mins by luminescence assay relative to control. The format is cell-based. The method in brief: (§1)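 Antagonist-mode PathHunter β-arrestin assay in CHO-K1 cells stably expressing human D2R long isoform or D3R, seeded overnight. Compound dilutions in PBS with 0.2 μM metabisulfite were co-incubated with an EC80 dopamine concentration for 90 min at 37 °C. Detection reagent was added for 45–60 min at room temperature, then luminescence was read. Values are % of dopamine EC80 response, from nonlinear regression of triplicate runs, n = 3–4.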

For assay [2], the target named is T2, D(4) dopamine receptor (Homo sapiens, UniProt P21917).
T2 sequence (P21917 whole entry): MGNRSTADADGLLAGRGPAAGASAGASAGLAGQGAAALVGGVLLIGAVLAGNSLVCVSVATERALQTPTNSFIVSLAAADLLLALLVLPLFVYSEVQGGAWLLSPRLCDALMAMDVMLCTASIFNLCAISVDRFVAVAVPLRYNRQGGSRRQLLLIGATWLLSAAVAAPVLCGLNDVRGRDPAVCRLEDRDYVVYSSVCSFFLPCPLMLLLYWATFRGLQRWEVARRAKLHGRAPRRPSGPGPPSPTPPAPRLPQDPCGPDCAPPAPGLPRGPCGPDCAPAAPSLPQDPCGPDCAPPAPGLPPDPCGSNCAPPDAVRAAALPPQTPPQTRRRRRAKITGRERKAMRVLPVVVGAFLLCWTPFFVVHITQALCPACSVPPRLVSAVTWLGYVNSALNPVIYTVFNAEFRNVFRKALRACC
In words: Agonist activity at human D4 receptor expressed in CHOK1 cells assessed as induction of beta-arrestin recruitment measured after 90 mins by luminescence assay. Type of assay: cell-based. Conditions: read-out: EC50. The method in brief: (§2)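 PathHunter enzyme-complementation assay in CHO-K1 cells stably expressing human D2R long isoform, D3R or D4R, seeded overnight in Ham's F12/10% FBS. Compounds were diluted in PBS with 0.2 μM sodium metabisulfite and applied at multiple concentrations for 90 min at 37 °C. Detection reagent was added for 45–60 min at room temperature, then luminescence was read. Values are % of maximal dopamine response, from nonlinear regression of triplicate runs, mean ± SEM, n = 3–4.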

Assay [3] concerns the target T1, D(3) dopamine receptor. In words: Agonist activity at human D3 receptor expressed in CHOK1 cells assessed as induction of beta-arrestin recruitment measured after 90 mins by luminescence assay relative to control. The format is cell-based. The method, boiled down: as §2
Assay [4] concerns the target D(1B) dopamine receptor (Homo sapiens) (UniProt P21918). In words: Antagonist activity at D5 receptor (unknown origin) stably expressed in CHOK1 cells assessed as inhibition of dopamine-induced beta-arrestin recruitment measured after 90 mins by luminescence assay. The format is cell-based.
Assay [5] addresses T2, D(4) dopamine receptor. Description: Antagonist activity at human D4 receptor expressed in CHOK1 cells assessed as inhibition of dopamine-induced beta-arrestin recruitment measured after 90 mins by luminescence assay. Type of assay: cell-based. Conditions: read-out: IC50.
In assay [6] the target is T3, D(4) dopamine receptor (Homo sapiens) (UniProt P21917).
T3 sequence (whole entry): T2 sequence (P21917 whole entry)
Description: Antagonist activity at human D4 receptor expressed in CHOK1 cells assessed as suppression of dopamine-induced inhibition of forskolin-stimulated cAMP accumulation measured after 30 mins by Eu-cAMP tracer based TR-FRET assay relative to dopamine. Also noted: concentration or dose not given beside the values. Type of assay: functional, cell-based.

For assay [7], the target named is T4, D(2) dopamine receptor (Homo sapiens, UniProt P14416). In words: Agonist activity at human D2L receptor expressed in CHOK1 cells assessed as inhibition of forskolin-induced cAMP accumulation measured after 30 mins by Eu-cAMP tracer based TR-FRET assay relative to dopamine. Type of assay: cell-based. Conditions: 0.5 h.
The target of assay [8] is T2, D(4) dopamine receptor. In words: Displacement of [3H]N-methylspiperone from human D4.4 receptor expressed in HEK293 cell membranes measured after 60 mins by scintillation counting method. The method in brief:
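Frozen HEK293 membranes stably expressing human D4.4R (30 μg/well) in EBSS-bicarbonate buffer, pH 7.4, were incubated with 0.4 nM [3H]N-methylspiperone and half-log compound dilutions (30% DMSO vehicle) for 60 min at room temperature. Nonspecific binding was defined by 10 μM (+)-butaclamol. Samples were filtered on GF/B filters and counted by scintillation.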

The target in assay [9] is T1, D(3) dopamine receptor. Description: Displacement of [3H](R)-(+)-7-OH-DPAT from human D3 receptor expressed in HEK293 cell membranes measured after 90 mins by scintillation counting method. The method, boiled down:
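Fresh HEK293 hD3R membranes (40 μg/well) in 50 mM Tris, 10 mM MgCl2, 1 mM EDTA, pH 7.4 were incubated with 0.5 nM [3H]-(R)-(+)-7-OH-DPAT and half-log compound dilutions in 30% DMSO for 90 min at room temperature. Nonspecific binding was defined with 10 μM (+)-butaclamol. Samples were filtered on PEI-soaked GF/B filters and counted by scintillation.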

The target of assay [10] is D(1A) dopamine receptor (Homo sapiens) (UniProt P21728). In words: Antagonist activity at D1 receptor (unknown origin) stably expressed in CHOK1 cells assessed as inhibition of dopamine-induced beta-arrestin recruitment measured after 90 mins by luminescence assay. Type of assay: cell-based.
The target of assay [11] is D(1B) dopamine receptor (Homo sapiens) (UniProt P21918). Description: Agonist activity at D5 receptor (unknown origin) stably expressed in CHOK1 cells assessed as induction of beta-arrestin recruitment measured after 90 mins by luminescence assay. Type of assay: cell-based.
Assay [12] has as its target T2, D(4) dopamine receptor. In words: Agonist activity at human D4 receptor expressed in CHOK1 cells assessed as inhibition of forskolin-induced cAMP accumulation measured after 30 mins by Eu-cAMP tracer based TR-FRET assay. The settings on record: read-out: EC50. Type of assay: functional, cell-based. The method, boiled down:
(§3)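 LANCE Ultra TR-FRET cAMP assay in CHO-K1 cells stably expressing human D2R long isoform or D4R. Cells were plated in HBSS/5 mM HEPES/0.2 μM metabisulfite, then immediately given compound plus forskolin (10 μM final) for 30 min at room temperature. Eu-cAMP tracer and ULight-anti-cAMP were added for 2 h in the dark. Values are % of maximal dopamine signal, nonlinear regression of triplicate runs, n = 3–4.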

Assay [13] concerns the target T3, D(4) dopamine receptor (Homo sapiens). In words: Agonist activity at human D4 receptor expressed in CHOK1 cells assessed as inhibition of forskolin-induced cAMP accumulation measured after 30 mins by Eu-cAMP tracer based TR-FRET assay relative to dopamine. Type of assay: functional, cell-based. The method, boiled down:
as §3

For assay [14] the target is unchanged. Description: Antagonist activity at human D4 receptor expressed in CHOK1 cells assessed as inhibition of dopamine-induced beta-arrestin recruitment measured after 90 mins by luminescence assay relative to control. The format is cell-based. Also noted: concentration or dose not given beside the values.
For assay [15], the target named is T1, D(3) dopamine receptor. Description: Displacement of [3H]N-methylspiperone from human D3 receptor expressed in HEK293 cell membranes measured after 60 mins by scintillation counting method. The method, boiled down:
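HEK293 cells stably expressing human D3R; membranes in EBSS buffer pH 7.4, stored at −80 °C. 20 μg protein/well with 0.4 nM [3H]N-methylspiperone (final), half-log dilutions in 30% DMSO, in triplicate. 60 min at room temperature, then GF/B filtration. Nonspecific binding with 10 μM (+)-butaclamol.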

In assay [16] the target is T1, D(3) dopamine receptor. Description: Antagonist activity at human D3 receptor expressed in CHOK1 cells assessed as inhibition of dopamine-induced beta-arrestin recruitment measured after 90 mins by luminescence assay. The format is cell-based. Conditions: read-out: IC50. The method, boiled down: as §1
The target in assay [17] is D(1A) dopamine receptor (Homo sapiens) (UniProt P21728). Description: Agonist activity at D1 receptor (unknown origin) stably expressed in CHOK1 cells assessed as induction of beta-arrestin recruitment measured after 90 mins by luminescence assay. Type of assay: cell-based.
The target of assay [18] is T3, D(4) dopamine receptor (Homo sapiens). In words: Agonist activity at human D4 receptor expressed in CHOK1 cells assessed as induction of beta-arrestin recruitment measured after 90 mins by luminescence assay relative to control. The format is cell-based. The method, boiled down: as §2
The target in assay [19] is T1, D(3) dopamine receptor. Description: Agonist activity at human D3 receptor expressed in CHOK1 cells assessed as induction of beta-arrestin recruitment measured after 90 mins by luminescence assay. Conditions: read-out: EC50. Type of assay: cell-based. The method, boiled down: as §2
In assay [20] the target is T2, D(4) dopamine receptor. Description: Displacement of [3H](R)-(+)-7-OH-DPAT from human D4.4 receptor expressed in HEK293 cell membranes measured after 90 mins by scintillation counting method. The method in brief:
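HEK293 cells stably expressing human D4.4R; membranes used fresh in 50 mM Tris, 10 mM MgCl2, 1 mM EDTA, pH 7.4. 60 μg protein/well with 3 nM [3H]-(R)-(+)-7-OH-DPAT (final), half-log dilutions in 30% DMSO, in triplicate. 90 min at room temperature, then GF/B filtration. Nonspecific binding with 10 μM (+)-butaclamol.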

For assay [21], the target named is T4, D(2) dopamine receptor. Description: Agonist activity at human D2L receptor expressed in CHOK1 cells assessed as induction of beta-arrestin recruitment measured after 90 mins by luminescence assay relative to control. The format is cell-based. The method in brief:
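PathHunter enzyme-complementation assay in CHO-K1 cells stably expressing human D2R long isoform, seeded 2625 cells/well and incubated overnight. Compounds diluted in PBS with 0.2 μM sodium metabisulfite, tested at multiple concentrations, 90 min at 37 °C. Detection reagent then 45–60 min at room temperature, luminescence read. Normalized to maximal dopamine response. Nonlinear regression of triplicate runs, n = 3–4.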

Assay [22] deals with T2, D(4) dopamine receptor. Description: Antagonist activity at human D4 receptor expressed in CHOK1 cells assessed as suppression of dopamine-induced inhibition of forskolin-stimulated cAMP accumulation measured after 30 mins by Eu-cAMP tracer based TR-FRET assay. The format is functional, cell-based.

Structures are written as SMILES. pEC50, pIC50, pKi: −log10 of the molar value. Activity calls are given as the source filed them. No cut-off for these calls is given here. Bounds are passed on as bounds.

T1 sequence (P35462 whole entry, canonical isoform): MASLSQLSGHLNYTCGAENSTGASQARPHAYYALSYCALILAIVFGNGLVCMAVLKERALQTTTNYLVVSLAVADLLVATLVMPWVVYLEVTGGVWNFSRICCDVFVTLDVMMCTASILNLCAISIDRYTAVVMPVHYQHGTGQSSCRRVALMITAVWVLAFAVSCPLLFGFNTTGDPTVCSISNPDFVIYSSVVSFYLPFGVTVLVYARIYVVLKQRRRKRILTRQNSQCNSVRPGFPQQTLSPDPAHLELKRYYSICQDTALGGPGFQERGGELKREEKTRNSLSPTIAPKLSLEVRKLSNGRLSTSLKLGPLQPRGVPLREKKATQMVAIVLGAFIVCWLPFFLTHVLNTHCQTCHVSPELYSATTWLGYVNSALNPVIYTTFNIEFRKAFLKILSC
Chain of D(1B) dopamine receptor (Homo sapiens) (P21918 whole entry): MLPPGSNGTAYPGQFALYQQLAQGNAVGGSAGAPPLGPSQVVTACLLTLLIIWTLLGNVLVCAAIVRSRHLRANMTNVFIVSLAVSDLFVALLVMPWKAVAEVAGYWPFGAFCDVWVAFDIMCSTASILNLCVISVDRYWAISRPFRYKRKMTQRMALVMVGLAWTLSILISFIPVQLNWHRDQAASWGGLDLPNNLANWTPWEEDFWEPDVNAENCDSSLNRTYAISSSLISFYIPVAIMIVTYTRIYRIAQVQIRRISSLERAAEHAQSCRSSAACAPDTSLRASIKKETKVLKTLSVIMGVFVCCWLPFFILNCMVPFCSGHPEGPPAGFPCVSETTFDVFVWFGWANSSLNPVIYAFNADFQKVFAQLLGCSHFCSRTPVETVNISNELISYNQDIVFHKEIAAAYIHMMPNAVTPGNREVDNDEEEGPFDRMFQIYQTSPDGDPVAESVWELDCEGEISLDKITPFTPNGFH
T4 sequence (P14416 whole entry): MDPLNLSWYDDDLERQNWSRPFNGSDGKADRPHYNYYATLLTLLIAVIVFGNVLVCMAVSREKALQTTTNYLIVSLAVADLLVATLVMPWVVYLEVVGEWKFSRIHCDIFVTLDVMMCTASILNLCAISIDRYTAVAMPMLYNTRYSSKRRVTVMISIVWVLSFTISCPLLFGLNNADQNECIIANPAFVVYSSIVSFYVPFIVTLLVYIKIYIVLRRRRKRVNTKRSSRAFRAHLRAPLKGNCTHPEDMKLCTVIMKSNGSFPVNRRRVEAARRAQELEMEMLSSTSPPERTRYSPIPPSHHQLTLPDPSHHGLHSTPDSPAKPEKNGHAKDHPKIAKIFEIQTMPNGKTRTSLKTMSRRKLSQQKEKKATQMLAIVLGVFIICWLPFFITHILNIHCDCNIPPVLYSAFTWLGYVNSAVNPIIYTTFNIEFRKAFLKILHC
Chain of D(1A) dopamine receptor (Homo sapiens) (P21728 whole entry): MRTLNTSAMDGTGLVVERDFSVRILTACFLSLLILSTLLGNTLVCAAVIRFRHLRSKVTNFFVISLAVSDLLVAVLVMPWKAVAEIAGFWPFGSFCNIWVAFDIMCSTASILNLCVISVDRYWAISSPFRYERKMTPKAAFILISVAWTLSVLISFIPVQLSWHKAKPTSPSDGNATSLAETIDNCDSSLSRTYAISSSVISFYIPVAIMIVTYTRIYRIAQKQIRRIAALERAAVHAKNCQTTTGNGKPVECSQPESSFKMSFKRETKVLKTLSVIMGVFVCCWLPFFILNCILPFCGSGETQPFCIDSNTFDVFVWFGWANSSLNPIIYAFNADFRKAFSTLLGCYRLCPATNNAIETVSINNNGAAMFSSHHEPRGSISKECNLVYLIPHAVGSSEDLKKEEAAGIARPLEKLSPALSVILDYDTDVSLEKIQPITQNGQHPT

As to `Cc1cccc(NC(=O)CN2CCN(c3ccccn3)CC2)c1`, the inhibition result (at D(3) dopamine receptor [1]; in assay [4]; in [10]) was “inactive” in each case. The pEC50 at D(4) dopamine receptor [2] was 6.40; on D(4) dopamine receptor [12], 8.44; at D(3) dopamine receptor [19], 5.20. The Emax was 49.4% on D(3) dopamine receptor [3]; 19% at D(2) dopamine receptor [7]; 64.2% in assay [13]; 30.7% in [18]; 23.9% at D(2) dopamine receptor [21]. Moreover, the pIC50 was 6.50 at D(4) dopamine receptor [5], less than 4.00 at D(3) dopamine receptor [16] and 7.08 at D(4) dopamine receptor [22]. The inhibition in assay [6] stood at 43.2%; in assay [14], 78.9%. For the same compound, the pKi on D(4) dopamine receptor [8] was 6.67; at D(3) dopamine receptor [9], 5.19; at D(3) dopamine receptor [15], less than 5.00; at D(4) dopamine receptor [20], 8.72. Further, the result in assay [11] and in [17] was inactive.
